Data published in PMC5616206 (Toxicology Reports, 2016).
“Also recorded” adds a separate entry of the source.

Tested on: S. typhimurium strains TA98, TA100, TA1535, TA1537 and E. coli strain WP2 uvrA
Assay: Bacterial reverse mutation test
Format: cell-based
Conditions: 50–5000 μg/plate, plate incorporation, ±S9
Summary of the method: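 The assay followed OECD Guideline 471 and used S. typhimurium TA98, TA100, TA1535 and TA1537 and E. coli WP2 uvrA. It was run with and without S9 from livers of Aroclor 1254-treated Sprague-Dawley rats. One compound was tested at 21–5000 μg/plate by plate incorporation and pre-incubation. The other was tested at 50–5000 μg/plate in an initial toxicity-mutation test and a confirmatory mutation test.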

SMILES: COC[C@@H](CC(C)C)NC(=O)c1ccc(C)c(C)c1 [S9229, (R)-N-(1-methoxy-4-methylpentan-2-yl)-3,4-dimethylbenzamide]
- Reverse mutation (in vitro), Result: not mutagenic; also recorded: Negative
